Measured values pooled from the literature.
Each line is one published result; the experiments were not run side by side.
Target: Receptor-interacting serine/threonine-protein kinase 2 (RIPK2, Homo sapiens, UniProt O43353)

| Compound | assay | conditions | remaining binding |
| --- | --- | --- | --- |
| CN(C)c1ncc(F)c(-c2cnn3ncccc23)n1 | binding | 1 µM | 100% |
| O=C1NC(c2ccccn2)Sc2ccccc21 (stereo not shown) | cell-free assay, competition with immobilised ligand | 1 µM | 100% |
| O=C(c1ccc(Nc2ncc(Cl)c(-c3ccc(Cl)s3)n2)cc1)N1CCC(N2CCCC2)CC1 | binding, competition with immobilised ligand | 1 µM | 89% |
| CC(=O)C1=C(C)N(c2cccc(C(F)(F)F)c2)C(=O)N[C@@H]1c1ccc(C#N)nc1 | cell-free assay, competition with immobilised ligand | 1 µM | 98.7% |
| COc1cnc(Nc2cccc(S(N)(=O)=O)c2)nc1N1CCN(c2ccccc2)CC1 | binding, competition with immobilised ligand | 1 µM | 100% |
| CN(C)c1nccc(-c2cnc3ncccn23)n1 | binding | 1 µM | 98% |
| CN(C(=O)c1ccccc1)c1cc(N(C)c2ccc3c(c2)CCc2ccc(C(=O)NCCN4CCOCC4)cc2C3=O)ccc1F | cell-free assay, competition with immobilised ligand | 1 µM | 56% |
| N[C@@H]1CCN(c2nccc(-c3cnn4ncccc34)n2)C1 | binding | 1 µM | 95% |
| CCN1CCN(Cc2ccc(C(=O)Nc3ccc(C)c(Oc4ccc5c(c4)CC(=O)N5)c3)cc2C(F)(F)F)CC1 | binding, competition with immobilised ligand | 1 µM | 100% |
| CN(c1nccc(-c2cnn3ncccc23)n1)C1CC1 | binding | 1 µM | 87% |
| O=C(c1ccc(Nc2nccc(-c3cc4ccccc4s3)n2)cc1)N1CCC(N2CCCC2)CC1 | binding, competition with immobilised ligand | 1 µM | 79% |
| c1cnn2ncc(-c3ccnc(N4CCC45COC5)n3)c2c1 | binding | 1 µM | 78% |
| CNC(=O)[C@@H]1CC[C@@H](n2c(-c3ccc4cnccc4c3)nc3ccc(C(=O)NCc4cccc(C(N)=O)c4)cc32)C1 | binding, competition with immobilised ligand | 1 µM | 100% |
| Cc1c[nH]c2nccc(Oc3c(F)cc(Nc4cc(Cl)nc(N)n4)cc3F)c12 | cell-free assay, competition with immobilised ligand | 0.1 µM | 92% |
| C[C@H]1CCN(c2nccc(-c3cnn4ncccc34)n2)C1 | binding | 1 µM | 95% |
| C[C@@H](c1ccc(-n2cnc3c(N)ncnc32)cc1)N1CCc2nn(C)c(Cc3ccccc3)c2C1=O | binding, competition with immobilised ligand | 0.1 µM | 100% |
| Nc1cnc(N2CCc3cc(S(=O)(=O)Nc4c(F)cc(Cl)cc4F)cc(N4CCCC4=O)c32)nc1 | cell-free assay, competition with immobilised ligand | 1 µM | 53% |
| CN(C)c1nccc(-c2cnn3ncccc23)n1 | binding | 1 µM | 100% |
| CO[C@H]1CC[C@H](CNc2ccc(S(=O)(=O)NC(=O)c3ccc(N4CCN(CC5=C(c6ccc(Cl)cc6)CC(C)(C)CC5)CC4)cc3Oc3cnc4[nH]ccc4c3)cc2[N+](=O)[O-])CC1 | cell-free assay, competition with immobilised ligand | 1 µM | 85% |
| O=C(NCCCN1CCOCC1)c1ccc(Nc2nccc(-c3cc4ccccc4s3)n2)cc1 | binding, competition with immobilised ligand | 1 µM | 80% |
| CN(C)C(=O)Cn1cc(-c2nc(C3(c4ccc(-c5cnc(N)nc5)cc4)CC3)no2)cn1 | cell-free assay, competition with immobilised ligand | 1 µM | 100% |
| O=C(Nc1c[nH]nc1C(=O)NC1CCNCC1)c1cc(F)cc(F)c1 | binding, competition with immobilised ligand | 1 µM | 53% |
